# Screens as filed in PubChem.
# KCNK3 inh – human KCNK3 channel inhibitors, primary screen, CHO cells, FluxOR thallium flux, B-score. Potassium channel subfamily K member 3 (Homo sapiens), O14649. FluxOR fluorescence; stronger effect = lower value. B-score at 10 µM. 340,000 compounds, 0.84% hits;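 active = B-score under library mean minus 4 SD, starting fluorescence ratio at most library mean plus 5 SD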;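 note: more negative B-score means stronger inhibition of thallium flux through KCNK3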
# KCNK9 inh – KCNK9 potassium channel inhibitors, primary screen, HEK293 cells, thallium flux | Potassium channel subfamily K member 9 (Homo sapiens), Q9NPC2 | 310,000 compounds, 1.2% hits | FluxOR thallium flux fluorescence; stronger effect = lower value | B-score at 10 µM;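 active = ratio B-score over 3 SD below the library mean, with starting fluorescence within 5 SD of its mean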;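 note: negative B-score means less thallium flux so channel inhibition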
# hERG rescue – hERG rescue from dofetilide block, primary screen, cell-based, CHO-hERG, FluxOR thallium flux, dofetilide IC70. Voltage-gated inwardly rectifying potassium channel KCNH2 (Homo sapiens), Q12809. dofetilide IC70 present. activation (rescue from dofetilide block), less the hit threshold, % at 10 µM. 310,000 compounds, 0.51% hits. AID 1511, 2009;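 active = activation above the mean of controls blocked by dofetilide plus 5 SD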;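 note: thallium influx through hERG after potassium depolarization seen as dye fluorescence rise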
# KCC2 mod – KCC2 cotransporter modulators, thallium flux, primary screen, cell-based, HEK293 KCC2, FluoZin-2 fluorescence, MLSMR | Solute carrier family 12 member 5 (Homo sapiens), Q9H2X9 | KCC2 cells, thallium flux FluoZin-2 fluorescence | B-score of Tl+ flux slope (higher = more flux/activation; lower = inhibition) at 10 µM | 190,000 compounds, 2.2% hits;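 active = thallium flux slope and its plate-corrected score both differing from the plate sample mean at a set confidence after two filtering rounds, in either direction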;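 note: slope of fluorescence scaled to starting intensity during 10 to 20 s after thallium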
# KCNQ1 block – inhibitors of human KCNQ1 channel, primary screen, cell-based, thallium flux, high-throughput; Potassium voltage-gated channel subfamily KQT member 1 (Homo sapiens), P51787; CHO-K1 KCNQ1, FluxOR thallium flux fluorescence; stronger effect = higher value; B-score at 10 µM; 310,000 compounds, 1.3% hits;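 active = compounds whose thallium flux B-score, printed positive for inhibition, exceeds three library SD while starting fluorescence stays within three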;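 note: channel opened by potassium depolarization with thallium stimulus after 20 min compound exposure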
# Target sequence (P51787 whole entry, looked up): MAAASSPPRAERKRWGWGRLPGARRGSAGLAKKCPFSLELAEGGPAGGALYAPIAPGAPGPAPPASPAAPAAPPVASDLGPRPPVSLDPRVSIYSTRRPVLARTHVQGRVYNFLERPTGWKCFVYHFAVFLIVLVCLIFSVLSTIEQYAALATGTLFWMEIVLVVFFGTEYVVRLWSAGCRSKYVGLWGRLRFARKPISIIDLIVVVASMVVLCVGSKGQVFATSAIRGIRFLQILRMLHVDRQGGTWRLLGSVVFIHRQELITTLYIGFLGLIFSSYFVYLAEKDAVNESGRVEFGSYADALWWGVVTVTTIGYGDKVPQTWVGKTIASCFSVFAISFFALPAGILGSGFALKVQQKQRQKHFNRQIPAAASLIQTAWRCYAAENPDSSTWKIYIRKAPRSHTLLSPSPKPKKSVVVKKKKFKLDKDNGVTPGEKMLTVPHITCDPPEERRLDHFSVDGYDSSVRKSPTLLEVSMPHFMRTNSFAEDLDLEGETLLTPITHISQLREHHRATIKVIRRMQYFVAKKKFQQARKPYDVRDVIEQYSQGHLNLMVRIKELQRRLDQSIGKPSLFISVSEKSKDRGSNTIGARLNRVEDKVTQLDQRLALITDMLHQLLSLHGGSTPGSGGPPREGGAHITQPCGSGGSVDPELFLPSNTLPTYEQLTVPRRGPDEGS
# KCNQ1 act – potentiators or activators of KCNQ1 channel, primary screen, cell-based, thallium flux, high-throughput; Potassium voltage-gated channel subfamily KQT member 1 (Homo sapiens), P51787; CHO-K1 KCNQ1, thallium flux FluxOR fluorescence; stronger effect = higher value; B-score at 10 µM; 310,000 compounds, 0.35% hits;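 active = fluorescence ratio B-score, a plate-corrected score, at least three library SD, with initial intensity B-score within 5 SD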
#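 Doses: Single concentration per compound, DMSO matched to controls | Test system: KCNQ1-transfected CHO-K1 cells | Timing: 90 min dye loading and 20 min compound exposure, both at room temperature | Measured by: Kinetic FluxOR thallium fluorescence, 10-s 1-Hz baseline, 110-s post-stimulus read | Medium: Assay buffer with matched DMSO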
# KCNK9 inh conf – KCNK9 potassium channel inhibitors, confirmation, HEK293 cells, thallium flux, duplicate; shares compounds with KCNK9 inh; FluxOR thallium flux fluorescence; inhibition, % at 10 µM; 4,900 compounds, 43% hits; AID 492992, 2010;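 active = thallium signal inhibited by more than 5 SD of the compound-free buffer control wells, on both duplicate plates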;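 note: 0% = assay buffer control wells without compound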
# Kir21 sel – mouse Kir2.1 channel inhibition, confirmation, selectivity assay for KCNK9 modulator project, cell-based, HEK293, thallium flux; shares compounds with KCNK9 inh; Kir2.1 cells, FluxOR thallium flux fluorescence; inhibition, % at 10 µM; 4,900 compounds, 4% hits; AID 492993, 2010;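 active = thallium signal drop more than 5 SD beyond the mean of the no-compound control wells, seen in both duplicate plates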;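 note: signal is fluorescence rise after thallium addition divided by baseline fluorescence; plate controls were assay buffer only for no effect and full block by chlorpromazine control for full effect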
# KCNK9 uninduced – thallium flux in non-induced HEK293 cells, confirmation, counter-screen for KCNK9 inhibitor project, cell-based, second counter screen, non-induced KCNK9-HEK293. AID 492997, 2010. shares compounds with KCNK9 inh. FluxOR thallium flux. 4,900 compounds, 40% hits. inhibition, % at 10 µM;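 active = thallium signal drop beyond 5 SD of the untreated control mean, on both duplicate plates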;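 note: plate controls were buffer only IC0 wells for no effect and SID17386958 at its maximal inhibitory level for full effect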
# An asterisk follows results filed as active; i = inactive; x = not tested or not shown. Rows were chosen to be rich in hits. Some 4.1% of all compounds tested hit in one or more screens of this group.
SMILES,KCNK3 inh,KCNK9 inh,hERG rescue,KCC2 mod,KCNQ1 block,KCNQ1 act,KCNK9 inh conf,Kir21 sel,KCNK9 uninduced
O=C(O)c1cccc(COc2ccccc2Cl)c1,i,i,-7,x,i,i,x,x,x
COc1ccc(/C=N/Nc2cc(N3CCCC3)nc(N3CCCC3)n2)cc1,i,i,-22,0.024,8*,i,i,i,i
Cc1ccc(-n2ncc3c(=O)n(CC(=O)N(C(C)C)C(C)C)cnc32)cc1,i,i,-1,x,i,i,x,x,x
Clc1ccc(OCCOCCN2CCCCC2)c(Br)c1,i,i,-14,1.8,i,i,x,x,x
COCCOC(=O)C1=C(C)NC(C)=C(C(=O)OCCOC)C1/C=C/c1ccccc1OC,i,i,-7,0.23,i,i,i,i,i
CN(C)CC/C=C1/c2cc(F)ccc2Sc2ccc(Cl)cc21,i,i,-7,x,i,i,i,i,i
COc1cccc(CC(=O)OCC(=O)NCC(=O)Nc2cccc(C)c2C)c1,i,i,-8,x,i,i,x,x,x
O=C(C1=C[C@@H](c2ccc(Br)cc2)C[C@@H](OCc2ccc(CO)cc2)O1)N1CCN(Cc2ccccc2)CC1,i,i,-10,-0.51,i,i,x,x,x
COCCn1cnc2c(c1=O)c1nc3ccccc3nc1n2/N=C/c1cccc(OC)c1,i,-9.7*,-3,-0.0092,i,i,i,i,i
N#C/C(=C/c1ccccc1OCc1ccc(F)cc1)c1ccc(C(=O)O)cc1,i,i,-10,x,i,i,x,x,x
COc1ccc(-c2csc(NC(=O)c3ccco3)n2)cc1,i,-8.7*,-4,-0.47,i,i,i,i,i
CCOC(=O)C1=CN(Cc2ccc(OC)cc2)C=C(C(=O)OCC)C1c1cccs1,i,-19*,-2,-0.15,i,i,72%*,i,41%*
Cc1onc(-c2ccccc2Cl)c1C(=O)Nc1cccc2cccnc12,i,-13*,-10,-2.1,6*,i,47%*,i,45%*
COc1ccc(CCCc2nnc(SCC(=O)Nc3ccc(C)c(C)c3)o2)cc1,i,i,-7,-1.1,i,i,x,x,x
Cc1ccc(Sc2c(C#N)c(-c3ccccc3)nn2C)cc1,i,-9.8*,-15,0.0083,6*,i,56%*,i,40%*
Cc1cc(C(=O)CSc2nnnn2-c2ccc(O)cc2)c(C)n1Cc1ccc2c(c1)OCO2,i,-9.8*,-7,-0.99,i,i,28%*,i,i
COC(=O)C(Oc1ccc2c(-c3ccc(OC)cc3)cc(=O)oc2c1)c1ccccc1 (stereo not drawn),i,-9.3*,-7,-0.4,i,i,54%*,i,36%*
COc1ccc(Cl)cc1NC(=O)CCc1nnc2ccc(N3CCN(C)CC3)nn12,i,i,-12,x,i,i,x,x,x
C=CCc1ccc(O)c(-c2cc(CC=C)ccc2O)c1,i,-17*,-12,1.2,i,i,62%*,i,i
O=C(CCCN1C(=O)/C(=C/c2cccc(Br)c2)SC1=S)N1CCOCC1,i,i,-8,x,i,i,i,i,i
CN1CSC2=C(C#N)C(c3cccc(OCc4ccccc4)c3)CC(=O)N2C1 (stereo not drawn),i,i,-7,-0.9,i,i,i,i,i
Cc1cccc(NC(=O)c2ccc(Cl)c(S(=O)(=O)N3CCCCC3)c2)n1,i,i,-12,x,i,i,i,i,24%*
CCCCCCCCN1N=N[C@H]2[C@H]1[C@@H]1C[C@H]2N(C(=O)OC(C)(C)C)O1,i,x,x,x,x,x,x,x,x
FC(F)(F)c1cccc(OCCN2CCN(Cc3ccccc3)CC2)c1,i,i,-6,-0.35,i,i,i,i,i
C=CC[C@@H](CC(=O)NCCO)C(=O)NC[C@H](OC(=O)[C@@H](CC=C)Cc1ccc(F)cc1)c1ccccc1,i,x,x,x,x,x,x,x,x
SMILES,KCNK3 inh,KCNK9 inh,hERG rescue,KCC2 mod,KCNQ1 block,KCNQ1 act,KCNK9 inh conf,Kir21 sel,KCNK9 uninduced
CCOc1ccccc1NC(=O)c1cc(CC(C)C)oc1C,i,-18*,-13,x,i,i,62%*,i,43%*
CC(O)(Cc1ccccn1)Cc1ccccn1,i,x,x,x,x,x,x,x,x
COc1ccc(S(=O)(=O)n2ccc(-c3cnc(-c4ccccc4)s3)n2)cc1,i,-10*,-8,x,i,i,i,i,31%*
CCOc1ccccc1N/C=C/C(=O)C(C)(C)C,i,i,-8,-0.3,i,i,i,i,i
O=C(C[C@@H]1C/C=C\C[C@H](Cc2ccc(F)cc2)C(=O)OC[C@@H](c2ccccc2)NC1=O)NCCO,i,x,x,x,x,x,x,x,x
CCCN(CC(=O)Nc1ccccc1OC)CC(=O)c1c(N)n(Cc2ccccc2)c(=O)n(C)c1=O,i,x,x,x,x,x,x,x,x
Cc1c(Cl)cccc1NS(=O)(=O)c1ccc(-c2ccc(=O)[nH]n2)o1,i,i,-7,x,i,i,x,x,x
Cc1c(Nc2cc(N3CCCCCC3)c3nonc3c2[N+](=O)[O-])c(=O)n(-c2ccccc2)n1C,i,i,-4,x,i,i,x,x,x
Oc1csc(Cc2nc(-c3ccc(-c4ccccc4)cc3)cs2)n1,i,i,3,x,i,i,x,x,x
CN(C)CC/C=C1/c2ccccc2Sc2c(O)cc(Cl)cc21,i,i,-16,0.51,i,i,x,x,x
Cc1ccc(CN2CCc3c(OCc4ccc(F)cc4)cccc3C2=O)cc1,i,-13*,-11,-1.5,i,i,71%*,i,42%*
